Measurements from article PMC7003538 (Biochemistry, 2019).

Experiments:
Assay in all cases: UV-Vis spectral titration
Assay type in all cases: binding
CYP3A4 [1] = target: CYP3A4 (Homo sapiens, UniProt P08684, F213A/S18F)
How it was run: (§1)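 Human CYP3A4 (NF-14 construct, C-terminal pentahistidine tag, pCWori+ vector), wild type or F213 mutant, was incorporated into POPC Nanodiscs. The enzyme at 1-2 µM was titrated at 37 °C with test compound added in methanol (final methanol <1.5%), and UV-Vis spectra were read for the heme high-spin shift. Mixed titrations kept a fixed 1:12 steroid:second-substrate molar ratio.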

CYP3A4 [2] = target: CYP3A4 (Homo sapiens, UniProt P08684, F213Y/S18F)
CYP3A4 (Homo sapiens, UniProt P08684, F213Y/S18F), sequence (P08684 13-503 S18F/F213Y limits assumed): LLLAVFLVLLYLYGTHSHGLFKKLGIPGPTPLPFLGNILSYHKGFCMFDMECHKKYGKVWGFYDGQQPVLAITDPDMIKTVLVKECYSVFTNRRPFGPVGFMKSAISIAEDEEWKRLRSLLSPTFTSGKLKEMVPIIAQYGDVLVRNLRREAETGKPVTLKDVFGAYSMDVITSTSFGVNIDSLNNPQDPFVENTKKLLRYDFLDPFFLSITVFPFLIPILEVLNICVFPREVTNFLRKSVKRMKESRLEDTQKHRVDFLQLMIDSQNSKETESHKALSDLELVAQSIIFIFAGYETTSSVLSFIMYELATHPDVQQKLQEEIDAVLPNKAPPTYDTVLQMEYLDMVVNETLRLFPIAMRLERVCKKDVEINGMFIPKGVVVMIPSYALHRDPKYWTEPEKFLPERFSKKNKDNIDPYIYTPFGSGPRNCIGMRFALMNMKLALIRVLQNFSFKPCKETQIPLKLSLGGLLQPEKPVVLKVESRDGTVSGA
How it was run: as §1

CYP3A4 [3] = target: CYP3A4 (Homo sapiens, UniProt P08684, F213S/S18F)
CYP3A4 (Homo sapiens, UniProt P08684, F213S/S18F), sequence (P08684 13-503 S18F/F213S limits assumed): as the sequence (P08684 13-503 S18F/F213Y limits assumed) above, with Y201S counted along it
How it was run: as §1

CYP3A4 [4] = target: CYP3A4 (Homo sapiens, UniProt P08684, S18F)
CYP3A4 (Homo sapiens, UniProt P08684, S18F), sequence (P08684 13-503 S18F limits assumed): as the sequence (P08684 13-503 S18F/F213Y limits assumed) above, with Y201F counted along it
How it was run: as §1

CYP3A4 (Homo sapiens, UniProt P08684, F213A/S18F), sequence (P08684 13-503 S18F/F213A limits assumed): as the sequence (P08684 13-503 S18F/F213Y limits assumed) above, with Y201A counted along it

Structure (SMILES): CC(=O)[C@H]1CC[C@H]2[C@@H]3CCC4=CC(=O)CC[C@]4(C)[C@H]3CC[C@]12C [progesterone]
- Kd (CYP3A4 [1]): 24.3 µM
- Kd (CYP3A4 [2]): 21.8 µM
- Kd (CYP3A4 [3]): 24.2 µM
- Kd (CYP3A4 [4]): 31 µM
